# Compounds with a hit are over-represented: about 2.5% of the library has one in this group of screens.
# SENP1 inh: blocks the human SENP1 SUMO protease catalytic domain; Q9P0U3; inhibition, % at 10 µM; recombinant SENP1 catalytic domain, CyPet-SUMO1-YPet FRET cleavage; hit rate 0.21% among 360,000;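 active = inhibition at least 30% at 10 µM, raw YFP signal under a set limit, fluorescence ratio 0.5 to 1.5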;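 also: 0% = enzyme with DMSO and 100% = no enzyme wells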
#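 system = hSENP1 catalytic domain, recombinant | reagent = SFCypet-SUMO1-SFYpet substrate at 25 nM | doses = one dose per compound, 10 µM, 0.5% DMSO | incubation = enzyme reaction for 50 min at room temperature, dark | measured by = FRET, CFP and YFP emission | controls = no-enzyme low, enzyme-DMSO high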
# SENP6 inh: inhibitors of human SENP6 protease; AID 2599; Recombinant SENP6 catalytic domain, aminoluciferin luminescence; inhibition, % at 10 µM; hit rate 1.8% among 330,000;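 active = inhibition above about 50% at the single tested dose, limit read from the data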;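 also: plate controls were DMSO wells with enzyme for no effect and DMSO wells lacking enzyme for full effect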
# SENP8 block-1: inhibitors of human SENP8 protease. Q96LD8. purified SENP8, Z-RLRGG-aminoluciferin cleavage, luminescence. inhibition, % at 10 µM. hit rate 1.2% among 330,000. AID 2540; in the data active = inhibition above about 50%
# SENP7 block: blocks the human protease SENP7. recombinant SENP7, Z-RLRGG-aminoluciferin luminescence, 40 min. inhibition, % at 5 µM. hit rate 1.5% among 330,000;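 active = inhibition above about 50% at the single test dose, limit read from the data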;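 also: plate controls were DMSO with enzyme for no effect and no enzyme buffer wells for full effect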
# Target sequence (Q9BQF6 706-1050 limits assumed): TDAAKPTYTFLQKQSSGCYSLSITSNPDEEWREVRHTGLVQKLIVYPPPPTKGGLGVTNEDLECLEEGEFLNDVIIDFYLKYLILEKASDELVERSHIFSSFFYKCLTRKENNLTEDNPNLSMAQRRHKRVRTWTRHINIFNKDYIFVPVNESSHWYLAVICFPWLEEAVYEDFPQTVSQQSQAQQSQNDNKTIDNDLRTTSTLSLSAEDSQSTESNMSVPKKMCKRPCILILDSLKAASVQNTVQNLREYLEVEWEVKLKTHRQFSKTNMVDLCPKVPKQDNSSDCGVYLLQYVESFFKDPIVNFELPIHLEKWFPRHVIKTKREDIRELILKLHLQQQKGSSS
# SENP8 block-2: SENP8 (human) protease inhibition; recombinant SENP8, Nedd8 substrate fluorescence; inhibition, % at 20 µM; hit rate 0.64% among 360,000; in the data active = inhibition mostly above about 40%, no sharp cut-off; inactive = mostly below about 27%
# SENP8 confirm: human SENP8 inhibition, confirmed. shares compounds with SENP7 block. Recombinant SENP8, Z-RLRGG-aminoluciferin luminescence, 60 min. inhibition, % at 12.5 µM. hit rate 40% among 6,200. AID 488912;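 active = mean inhibition across replicates above about 50%, limit read from the data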
# SENP6 confirm: confirmation of human SENP6 protease inhibitors | AID 488915 | inhibition, % at 12.5 µM | shares compounds with SENP7 block | hit rate 58% among 6,200 | recombinant SENP6, Z-RLRGG-aminoluciferin luminescence
# SENP7 confirm: confirmation of human SENP7 protease inhibitors | shares compounds with SENP7 block | recombinant SENP7, Z-RLRGG-aminoluciferin luminescence, 40 min | inhibition, % at 12.5 µM | hit rate 69% among 6,200 | AID 488917
# Casp3 SENP sel: caspase-3 inhibition (SENP selectivity assay); shares compounds with SENP7 block; purified caspase-3, Z-DEVD-aminoluciferin luminescence, 60 min; inhibition, % at 12.5 µM; hit rate 60% among 6,200; AID 488918;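 active = mean inhibition above about 50%, limit read from the data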;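 also: plate controls were enzyme with DMSO for no effect and wells without caspase-3 for full effect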
# Target sequence (P42574 28-227 limits assumed): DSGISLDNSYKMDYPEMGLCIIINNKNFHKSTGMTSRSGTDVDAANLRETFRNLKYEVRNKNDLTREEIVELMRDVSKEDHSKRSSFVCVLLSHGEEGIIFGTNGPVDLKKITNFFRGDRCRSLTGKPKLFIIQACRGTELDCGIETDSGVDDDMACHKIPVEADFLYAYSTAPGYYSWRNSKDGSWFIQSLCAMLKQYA
# SENP luc ctr: interferes with luciferase luminescence in SENP counter-screen; shares compounds with SENP7 block; Pre-incubated SENP8/Z-RLRGG-aminoluciferin, luciferase luminescence interference; inhibition, % at 12.5 µM; hit rate 39% among 6,200;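 active = mean inhibition above about 50% when retested at one dose, limit read from the data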;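 also: plate controls were DMSO wells with completed reaction for no effect and substrate without enzyme for full effect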
# * marks the source's active call; other numbers are inactive results; i = inactive; · = not tested or not shown.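 The calls were made as follows, unless noted: active = mean inhibition above about 50% in the one-dose retest (limit read from the data); inactive = the rest.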
SMILES,SENP1 inh,SENP6 inh,SENP8 block-1,SENP7 block,SENP8 block-2,SENP8 confirm,SENP6 confirm,SENP7 confirm,Casp3 SENP sel,SENP luc ctr
Cc1ccc(NC(=O)c2ccc3nsnc3c2)c(Cl)c1,1,62*,49,81*,-10,25,13,17,22,-5
Cc1ccc(/C=C2\SC(=S)N(CCC(=O)NNC(=O)c3ccc(O)cc3)C2=O)cc1,1,3,-8,-4,23,·,·,·,·,·
Cc1ccc(/C=N/Nc2cccc3cccnc23)c(O)c1,-69,78*,70*,92*,-54,86*,93*,78*,77*,58*
C/C(=N\NS(=O)(=O)c1ccccc1)c1ccc2c(c1)OCCO2,1,9,3,3,3,·,·,·,·,·
CC1(C2CC2)NC(=O)N(CC(=O)NCc2ccc(Cl)cc2Cl)C1=O (stereo not given),2,-7,-16,-9,3,·,·,·,·,·
COc1ccc(Cl)cc1NC(=S)NNC(=O)c1cccs1,0,86*,66*,81*,-36,-2,0,14,-2,27
C=CCn1c(C2CCCCC2)n[nH]c1=S,1,6,-12,-1,14,·,·,·,·,·
O=C(CC(=O)NN=Cc1ccc2c(c1)CCC2)NN=Cc1ccc2c(c1)CCC2,0,·,·,·,6,·,·,·,·,·
O=C1c2c(-c3ccc(Br)cc3)noc2CCN1Cc1cn(C2CCCC2)nn1,0,·,·,·,10,·,·,·,·,·
O=C(CNC(=O)c1ccc(-c2ccccc2)cc1)Nc1cccc(CO)c1,0,-17,1,10,0,·,·,·,·,·
COc1ccc(-c2cc(C(=O)Nc3cccc(O)c3)no2)cc1,1,97*,93*,99*,12,93*,94*,101*,95*,57*
Cc1oc2ccc(OCc3ccc(F)cc3)cc2c1C(=O)O,0,55*,23,23,12,44,42,73*,62*,61*
Cc1ccc(NC(=O)CNC(=O)CN2C(=O)c3ccccc3C2=O)cc1,1,·,·,·,4,·,·,·,·,·
COc1ccc(NC(=O)c2sc(NC(=O)COc3ccccc3)nc2C)cc1,1,68*,59*,0,11,-5,54*,96*,82*,26
Cc1cc2nc(-c3ccc(SCC(=O)NC(C)C)nc3)[nH]c2cc1C,·,8,1,11,·,·,·,·,·,·
O=C(Nc1ccc(N2CCOCC2)cc1)c1cn2ccccc2n1,-6,96*,85*,93*,8,86*,86*,98*,95*,15
COc1ccc(C(=O)/C=C(\C)Nc2ccc(NC(C)=O)cc2)cc1,0,11,4,11,21,·,·,·,·,·
CCCN(Cc1cc(=O)[nH]c2ccccc12)C(=O)CC,0,98*,-7,4,-29,5,3,-6,-4,-10
CCc1ccc2oc(-c3cc(N)cc(C)c3O)nc2c1,-26,79*,75*,54*,-110,35,50*,78*,58*,7
Cc1ccc(-c2cnc3ccccc3n2)cc1C,2,94*,95*,98*,-49,97*,100*,103*,96*,48
Cc1cc(NCC(c2ccccc2)c2ccccc2)n2ncnc2n1,0,-1,-8,0,11,·,·,·,·,·
c1csc(-c2nc(N3CCCCC3)no2)c1,0,66*,53*,61*,-289,-18,43,84*,52*,4
O=C(c1ccc([N+](=O)[O-])cc1)N(Cc1cccs1)C1CCS(=O)(=O)C1 (stereo not given),2,-27,-6,0,7,·,·,·,·,·
CN(Cc1ccccc1)S(=O)(=O)c1ccc(NC(=O)c2ccccc2C(=O)O)cc1,-1,-30,-16,-3,17,·,·,·,·,·
CCOC(=O)c1sc(=NC(=O)c2ccccc2Br)n(C)c1C,3,-16,-11,8,-69,·,·,·,·,·
SMILES,SENP1 inh,SENP6 inh,SENP8 block-1,SENP7 block,SENP8 block-2,SENP8 confirm,SENP6 confirm,SENP7 confirm,Casp3 SENP sel,SENP luc ctr
COc1ccc(CN2C(=O)c3ccccc3C2=O)cc1,0,7,11,-4,5,·,·,·,·,·
O=[N+]([O-])c1ccc2nc(-c3ccc(Cl)cc3)[nH]c2c1,-5,75*,54*,63*,-385,68*,72*,87*,50*,49
C=CCn1c2ccccc2c(=O)c2cc(C#Cc3ccccn3)ccc21,-30,72*,56*,43,-498,61*,66*,82*,40,32
CCOC(=O)C1CCN(C(=S)Nc2ccc(CC)cc2)CC1,7,3,-5,4,0,·,·,·,·,·
COc1ccc(/C=N/NC(=O)c2ccoc2C)cc1O,0,76*,-5,67*,-29,68*,67*,89*,90*,73*
O=C(O)c1ccc(-n2cc(C(=O)c3ccccc3O)cn2)cc1,-1,84*,78*,78*,12,81*,79*,93*,91*,85*
COc1ccc(NC(=O)C=C(C)C)cc1Cl,0,94*,93*,4,12,4,94*,100*,96*,94*
CCCN1C(=O)c2ccc(C(=O)Nc3cc(C)ccc3O)cc2C1=O,3,-25,51*,97*,12,-22,20,52*,50*,1
CCOc1ccc(-n2cc(-c3ccc(OC)c(OC)c3)[nH]c2=S)cc1,0,73*,53*,-1,0,7,46,36,23,12
Cc1ccc(S(=O)(=O)Cn2nnnc2C(C(C)C)N2CCSCC2)cc1 (stereo not given),3,-2,-11,-10,15,·,·,·,·,·
Cc1ccc(C)c2c1CCCC2=O,1,·,·,·,6,·,·,·,·,·
Cc1ccc(N=C/C(C(=O)C(F)(F)F)=C(\O)c2ccco2)cc1Cl,-22,68*,37,59*,-246,-6,0,39,18,54*
O=C(Nc1ccc2ccccc2n1)c1ccccc1Br,-2,79*,77*,84*,0,9,80*,97*,82*,17
c1ccc(-c2nc3ccccc3[nH]2)cc1,-1,76*,71*,76*,-12,73*,66*,90*,84*,69*
CCc1nc2ccc(C(=O)N3CCCCC3)cn2c1N(C)CCCc1ccccc1,-1,·,·,·,2,·,·,·,·,·
COc1ccc(/C=N/Nc2snc(SC)c2C#N)cc1OC,-1,61*,19,4,-272,6,8,33,12,3

# Screening results (PubChem BioAssay)
